# In ChEMBL document CHEMBL1122328, “Hypolipidemic activity of phthalimide derivatives. 2. N-phenylphthalimide and derivatives” (1983):
# Tests used:
# Mus musculus [1] = experiment: Effect on cholesterol from CF1 male mice after 16 days at a dose of 40 (mg/kg/day); assay type: functional
# Method in brief: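 CF1 male mice dosed ip for 16 days at 10–60 (mg/kg)/day; liver taken and 10% homogenate made in 0.25 M sucrose + 0.001 M EDTA; aliquot extracted by Folch and Bligh–Dyer methods, mg lipid weighed, cholesterol measured by Liebermann–Burchard method; n = 6; % of 1% CMC control.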
# Mus musculus [2] = experiment: In vitro effect on CF1 male mouse on phosphatidate phosphohydrolase after 16 days at a dose of 10 (mg/kg)/day; assay type: functional
# Method in brief: (§1)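 In vivo enzyme study. CF₁ male mice were dosed ip for 16 days in 1% CMC, and liver was homogenised to 10% in 0.25 M sucrose with 0.001 M EDTA. Enzymes assayed: acetyl-CoA synthetase as hydroxamate at 540 nm after 30 min at 37 °C; HMG CoA reductase with [1-¹⁴C]acetate in 9000g supernatant for 60 min at 37 °C; fatty acid synthetase with [2-¹⁴C]malonyl-CoA; acyltransferase with [³H]glycerol 3-phosphate and microsomes for 10 min; phosphatidate phosphohydrolase as released phosphate at 820 nm after 30 min. N = 6; reported as % control.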
# Mus musculus [3] = experiment: Effect on Serum triglceride levels on CF1 male mice at a dose of 12.5 (mg/kg)/day after 14 days; assay type: functional
# Method in brief: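 CF1 male mice (~25 g), drug suspended in 1% carboxymethylcellulose in water, given ip daily for 16 days; n = 6; vehicle control. Tail-vein blood on days 9 and 16, serum cholesterol by modified Liebermann–Burchard reaction; day-14 serum triglyceride by commercial kit; expressed as % control.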
# Mus musculus [4] = experiment: In vitro effect on CF1 male mouse onAc-CoA carboxylase after 16 days at a dose of 40 (mg/kg)/day; assay type: functional; settings: in the assay text read “In vivo” for “In vitro”
# Method in brief: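 Mice (CF1 males) given agent ip daily for 16 days in 1% carboxymethylcellulose; liver 10% homogenate in 0.25 M sucrose + 0.001 M EDTA. Acetyl-CoA carboxylase first polymerized 30 min at 37 °C, then incubated 30 min at 37 °C with sodium [14C]bicarbonate (41.0 mCi/mmol); incorporated label counted. Activity as % of vehicle control; N = 6.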
# Mus musculus [5] = experiment: In vitro effect on CF1 male mouse on Fatty acid synthetase after 16 days at a dose of 40 (mg/kg)/day; assay type: functional; method in brief: as §1
# Mus musculus [6] = experiment: In vitro effect on CF1 male mouse on Fatty acid synthetase after 16 days at a dose of 60 (mg/kg)/day; assay type: functional; method in brief: as §1
# Mus musculus [7] = experiment: In vitro effect on CF1 male mouse on HMGCoA reductase after 16 days at a dose of 10 (mg/kg)/day; assay type: functional; method in brief: as §1
# Mus musculus [8] = experiment: In vitro effect on CF1 male mouse on HMGCoA reductase after 16 days at a dose of 20 (mg/kg)/day; assay type: functional; method in brief: as §1
# Rattus norvegicus [9] = experiment: Effect on high density Triglycerides Holtzman rats after 14 days administration; assay type: functional
# Method in brief: (§2)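 Holtzman male rats (~400 g) given drug at 20 (mg/kg)/day for 14 days; on day 14 blood taken from the abdominal aorta and serum separated by centrifugation at 3500 rpm; lipid and protein content of the lipoprotein fractions measured.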
# Rattus norvegicus [10] = experiment: Effect on high density cholesterol Holtzman rats after 14 days administration; assay type: functional; method in brief: as §2
# Rattus norvegicus [11] = experiment: Effect on low density Phospholipids Holtzman rats after 14 days administration; assay type: functional; method in brief: as §2
# Rattus norvegicus [12] = experiment: Effect on low density Triglycerides Holtzman rats after 14 days administration; assay type: functional; method in brief: as §2
# Mus musculus [13] = experiment: In vivo effect on CF1 male mouse on Lipid content after 16 days at a dose of 20 (mg/kg)/day
structure (smiles),measurement,setting,value
CC(=O)c1ccccc1N1C(=O)c2ccccc2C1=O,Control,Mus musculus [1],71%
same,Control,Mus musculus [2],85%
same,Control,Mus musculus [3],56%
same,Control,Mus musculus [4],48%
same,Control,Mus musculus [5],94%
same,Control,Mus musculus [6],100%
same,Control,Mus musculus [7],98%
same,Control,Mus musculus [8],81%
same,Control,Rattus norvegicus [9],63%
same,Control,Rattus norvegicus [10],52%
same,Control,Rattus norvegicus [11],87%
same,Control,Rattus norvegicus [12],52%
same,Control,Mus musculus [13],85%
